Compound activity: PubChem BioAssay, Broad Institute
Many of the other results were omitted from the sample, so hits are more common in it than they were.
A1 apoptosis 2: compounds inhibiting A1, read as caspase activation. MEF A1-2A-BIM cells, caspase-Glo luminescence, 3 h; percent of clofoctol response, DMSO zero. caspase activation, % (no concentration beside the values). 24,000 tested, under 10 active; in the data active = caspase activation above about 5.9%; inconclusive = no clear call, values can overlap the other calls; inactive = below about 2.2%
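Test system – A1-2A-BIM-expressing MEF cells · Input – 2500 cells/well · Medium – RPMI-1640 growth medium with 10% FBS · Compound dosing – 50 nL pinned compound · Timing – 3 h compound exposure at 37 °C · Technique – Caspase-Glo luminescence (DEVD substrate) · Evaluation – Caspase-3/7 activity from luminescence increase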
INS-1E ATP HTS: rescue of cytokine-induced death in INS-1E beta cells; INS-1E cytokine-induced death, ATP luminescence, 48 h; normalised: neutral wells 0, positive control 100; protection from cytokine-induced ATP loss, % at 10 µM; hit rate 0.1% among 20,000; AID 488910;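 active = mean replicate protection from cytokine-induced ATP loss at least 50% and at least 75% of replicates each reaching 50%; inconclusive = meets only one of the two criteria, mean or replicate share; inactive = fails both the mean and replicate share criteria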
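Assay system: INS-1E rat insulinoma cells. Amount: 8000 cells per well. Medium: phenol-red-free RPMI with 5% fetal bovine serum. Reagent: IL-1β, TNF-α and IFN-γ cytokine mix. Doses: one compound concentration, pin transfer. Schedule: 48 h co-treatment, 10 min post-lysis read. Detection: CellTiter-Glo luminescence measuring cellular ATP.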
T cruzi HTS: intracellular Trypanosoma cruzi inhibition; intracellular Trypanosoma cruzi in host cells, plate reader; activity score (inhibition), % at 5.01 µM; hit rate 4.9% among 22,000; AID 651903; in the data active = activity score above about 55%; inconclusive = no clear call, values can overlap the other calls;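 also: parasites and compound incubated about four days before reading; 0% = median of neutral control wells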
Active calls of the source: *; ? = inconclusive; / = no result given.

SMILES | A1 apoptosis 2 | INS-1E ATP HTS | T cruzi HTS
Cc1ccc(S(=O)(=O)Nc2ccc3c(c2)CC(=O)N([C@H](C)CO)C[C@@H](C)[C@@H](CN(C)S(=O)(=O)c2ccc(C)cc2)O3)cc1 | / | -7 | 78*
C[C@@H]1CN([C@H](C)CO)C(=O)Cc2cc(NC(=O)Cc3cn(C)c4ccccc34)ccc2O[C@H]1CN(C)Cc1ccc(Oc2ccccc2)cc1 | / | -20 | 78*
C[C@@H]1CN([C@H](C)CO)C(=O)c2cccc(NC(=O)c3nc4ccccc4s3)c2O[C@@H]1CN(C)C(=O)Nc1ccc(F)cc1 | / | -5 | 13
COC(=O)[C@]1(CCC(=O)OC(C)(C)C)N=C(c2ccc(OCCCO)cc2)O[C@@H]1c1ccccc1CN=[N+]=[N-] | 0 | / | /
O=C(O)CCCCCCC(=O)N/N=C/c1ccccn1 | / | 6 | -3
CC(=O)n1cc([C@H]2C=C(C(=O)N3CCN(C)CC3)O[C@@H](OCc3ccc(CO)cc3)C2)c2ccccc21 | 0 | / | /
CC(C)=CCC[C@H](C)C/C=N/NC(=O)c1ccccn1 | 2 | 6 | -9
C[C@@H]1CN([C@H](C)CO)C(=O)Cc2cc(NS(=O)(=O)c3ccc(Cl)cc3)ccc2O[C@@H]1CN(C)Cc1ccc(Oc2ccccc2)cc1 | / | -27 | 61*
C[C@@H]1CN([C@H](C)CO)C(=O)Cc2cc(NS(=O)(=O)c3ccc(Cl)cc3)ccc2O[C@H]1CN(C)Cc1ccc(C(=O)Nc2ccccc2N)cc1 | / | 5 | 69*
[N-]=[N+]=NCc1ccccc1C[C@@]1(C(=O)NCc2ccccc2)N=C(c2ccc(OCCCO)cc2)O[C@@H]1c1ccccc1 | 0 | / | /
O=S(=O)(N[C@@H]1CCCN(Cc2ccc(OCCO)cc2)C1)c1cccc(F)c1 | 0 | / | /
C[C@@H]1CN([C@@H](C)CO)C(=O)Cc2cc(NC(=O)Nc3ccc(C(F)(F)F)cc3)ccc2O[C@H]1CN(C)Cc1ccccc1 | 0 | / | /
O=C(CCCCCC(=O)N/N=C/c1ccc(F)cc1)NO | 1 | / | /
C[C@@H]1CN([C@H](C)CO)C(=O)CCCn2nncc2CO[C@@H]1CN(C)Cc1ccc(-c2ccccc2)cc1 | / | / | 60*
C[C@@H]1CCCCO[C@H](CN(C)Cc2ccc(C(F)(F)F)cc2)[C@@H](C)CN([C@@H](C)CO)C(=O)c2cc(NC(=O)c3ccccc3)ccc2O1 | -1 | / | /
Cc1ccc(S(=O)(=O)N(C)C[C@H]2Oc3ccc(NC(=O)Nc4ccc(C(F)(F)F)cc4)cc3CC(=O)N([C@H](C)CO)C[C@H]2C)cc1 | 0 | -5 | 64*
C[C@H](CO)N1C[C@H](C)[C@H](CN(C)Cc2ccc(F)cc2)Oc2ncc(-c3cc4ccccc4o3)cc2C1=O | -1 | / | 78*
C[C@H]1CN([C@@H](C)CO)C(=O)Cc2cc(NC(=O)Cc3ccccc3)ccc2O[C@@H]1CN(C)Cc1ccccc1 | -1 | 0 | 51
O=C(NCCO)C1=C[C@H](Oc2ccccc2I)[C@@H](O)[C@H](N(Cc2ccco2)C(=O)Cc2ccccc2)C1 | 0 | / | /
COc1ccc(S(=O)(=O)Nc2ccc3c(c2)CC(=O)N([C@H](C)CO)C[C@@H](C)[C@@H](CN(C)Cc2ccc(-c4ccccc4)cc2)O3)cc1 | 1 | -16 | 72*
COC(=O)CCCCCCC(=O)N/N=C/c1ccc(OC)c(Br)c1 | 0 | -5 | 2
C[C@H]1CN([C@@H](C)CO)C(=O)c2cccc(NC(=O)C3CCCCC3)c2O[C@H]1CN(C)Cc1ccc(C(=O)Nc2ccccc2N)cc1 | / | 3 | 66*
O=C(CCCCCCC(=O)N/N=C/c1nccs1)NO | 0 | / | /
COC(=O)CCCCCCC(=O)N/N=C/c1cccc(B(O)O)c1 | 0 | -1 | -13
O=C(O)CCCCCC(=O)N/N=C/C1CCCCC1 | 1 | 1 | -15
SMILES | A1 apoptosis 2 | INS-1E ATP HTS | T cruzi HTS
C[C@@H]1CN([C@H](C)CO)C(=O)c2cccc(NC(=O)CCCCCC(=O)Nc3ccccc3N)c2O[C@@H]1CN(C)Cc1ccc(C(F)(F)F)cc1 | 0 | 13 | 54
COc1ccc(/C=N/NC(=O)c2ccccn2)cc1 | -10 | -11 | -14
C[C@H](CO)N1C[C@H](C)[C@H](CN(C)C(=O)Nc2cccc3ccccc23)Oc2ncc(C#Cc3cccc(F)c3)cc2C1=O | / | / | 66*
COc1ccc(/C=N/NC(=O)CCCCCCC(=O)Nc2ccccc2O)cc1OC | -1 | 1 | 5
CC1=C2[C@@H](c3ccccc3)OB(O)C[C@@H]2n2c(=O)n(-c3ccccc3)c(=O)n2C1 | -1 | / | /
COc1ccc(CN(C)C[C@H]2Oc3ccc(NC(=O)Cc4cn(C)c5ccccc45)cc3CC(=O)N([C@@H](C)CO)C[C@H]2C)cc1 | 0 | -9 | 32
O=C(NO)c1cccc(C(=O)N/N=C/c2cc(Br)cs2)c1 | / | 10 | -25
C[C@@H]1CN([C@H](C)CO)C(=O)c2cc(NC(=O)Nc3ccc(F)cc3)ccc2O[C@@H](C)CCCCO[C@@H]1CN(C)Cc1ccc(C(F)(F)F)cc1 | -1 | / | /
CC1(C)COC(CCC/C=N/NC(=O)c2ccccn2)OC1 | 0 | 5 | -6
C[C@H](CO)N1C[C@H](C)[C@H](CN(C)Cc2ccc(-c3ccccc3)cc2)Oc2c(NC(=O)Nc3cccc4ccccc34)cccc2C1=O | 0 | / | /
Cc1ccc(S(=O)(=O)Nc2ccc3c(c2)CC(=O)N([C@@H](C)CO)C[C@H](C)[C@H](CN(C)Cc2ccc(Cl)c(Cl)c2)O3)cc1 | / | 0 | 19
C[C@@H]1CN([C@H](C)CO)C(=O)c2cccc(NC(=O)Nc3cccc4ccccc34)c2O[C@H]1CN(C)C(=O)Nc1ccc(C(F)(F)F)cc1 | 1 | -31 | 24
Cc1noc(C)c1S(=O)(=O)Nc1ccc2c(c1)CC(=O)N([C@H](C)CO)C[C@@H](C)[C@@H](CN(C)Cc1ccc(C(=O)Nc3ccccc3N)cc1)O2 | 0 | -2 | 69*
Cc1ccc(S(=O)(=O)Nc2ccc3c(c2)CC(=O)N([C@@H](C)CO)C[C@@H](C)[C@@H](CN(C)S(=O)(=O)c2ccc(Cl)cc2)O3)cc1 | 0 | 1 | 62*
C[C@@H]1CCCCO[C@H](CN(C)Cc2ccc(C(F)(F)F)cc2)[C@@H](C)CN([C@H](C)CO)C(=O)c2cc(NC(=O)Nc3ccc(F)cc3)ccc2O1 | / | 7 | 71*
